Assay results reported in publication PMC3428850 (Molecular cancer therapeutics, 2012).
Values joined by “and” are separate entries in the source; they are usually repeats but may differ in a detail not shown here. Identical values can stand only once. Like-named read-outs stand apart in the source and are kept apart here.

Experiments:
MDA-MB-231 cells = assay: clonogenic survival assay; assay type: cell-based, human
Outline: (§1)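 Cells in RPMI 1640/10% FBS were exposed in 6-well plates for 16 h to etoposide or doxorubicin with or without test compound (1 μM), or to test compound alone. Cells then harvested and reseeded in drug-free medium. Colonies stained with crystal violet after 10-14 days and counted automatically. Fold enhancement = survival with cytotoxic alone / survival with cytotoxic + 1 μM test compound. Means ± SD, n = 3.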

V3-YAC cells = assay: clonogenic survival assay, DNA-PKcs-proficient cells; assay type: cell-based, Chinese hamster
Outline: (§2)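 Chinese hamster ovary V3 cells (DNA-PKcs-deficient) and V3-YAC cells (human DNA-PKcs on YAC; kept under G-418 500 μg/ml) in RPMI 1640/10% FBS. Etoposide alone or with 1 μM test compound, or test compound alone, for 16 h. Reseeded drug-free. Crystal violet colony counts after 10-14 days. Fold enhancement as survival ratio. Means ± SD of 3 independent experiments.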

MCF7 cells = assay: clonogenic survival assay; assay type: cell-based, human; conditions: MCF7, 1 μM, 16 hr exposure, single agent
Outline: as §1

LoVo cells = assay: clonogenic survival assay; assay type: cell-based, human
Outline: as §1

[1] = assay type: in vivo, mice; conditions: for concentration at 60 min / concentration at 120 min: female, CD1-nu/nu (athymic), mouse, intravenous, 12.5 mg/kg
Outline: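 Female athymic CD1-nu/nu mice kept in SPF isolators, bearing MCF7 or SW620 xenografts (650 mm³). Test compound 12.5 mg/kg i.v. in equimolar phosphoric acid/saline, pH 5. Tumours homogenised in PBS (1:3 w/v) on ice. Plasma and tumour concentrations by LC-MS/MS. Means ± SD of 3 mice per time point.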

SW620 cells [2] = assay: clonogenic survival assay; assay type: cell-based, human
SW620 cells [3] = assay: cell growth inhibition, SRB assay, 5-day continuous exposure; assay type: cell-based, human
MCF7 xenografts = assay: anti-tumour efficacy study, MCF7 xenografts; assay type: in vivo; conditions: MCF7 tumour-bearing mice
T47D cells = assay: cell growth inhibition, SRB assay, 5-day continuous exposure; assay type: cell-based; conditions: Homo sapiens, 120 h
Outline: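 Human cancer cells in RPMI 1640 with 10% FBS, penicillin/streptomycin, at 37 °C and 5% CO2. Test compound (10 mM DMSO stock) given by continuous exposure for 5 days. Growth measured by SRB assay. […] Means ± SD of 3 independent experiments.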

V3 cells = assay: clonogenic survival assay, DNA-PKcs-deficient cells; assay type: cell-based, Chinese hamster
Outline: as §2

## CCN1CCN(CC(=O)Nc2ccc(-c3cccc4c(=O)cc(N5CCOCC5)oc34)c3sc4ccccc4c23)CC1 [KU-0060648, 2-(4-ethylpiperazin-1-yl)-N-(4-(2-morpholino-4-oxo-4H-chromen-8-yl)dibenzo[b,d]thiophen-1-yl)acetamide]
MDA-MB-231 cells; MDA-MB-231, 100 nM doxorubicin, 16 hr
  Fold enhancement of doxorubicin cytotoxicity (survival cytotoxic alone/survival cytotoxic + 1 μM KU-0060648): 3.8±0.6 fold
MDA-MB-231 cells; MDA-MB-231, 1 μM, 16 hr exposure, single agent
  overall cell survival (clonogenic): 41%
V3-YAC cells; 1 μM KU-0060648, 16 hours
  fold enhancement of etoposide cytotoxicity: > 13 fold
V3-YAC cells; 1 μM, 16 hours
  reduction in cell viability, compound alone: < 15%
MCF7 cells
  overall cell survival (clonogenic): ≥ 80%
LoVo cells; 100 nM doxorubicin, 16 hr
  Fold enhancement of doxorubicin cytotoxicity (survival cytotoxic alone/survival cytotoxic + 1 μM KU-0060648): 73±29 fold
LoVo cells; 1 μM, 16 hr exposure, single agent
  overall cell survival (clonogenic): ≥ 80%
[1]; MCF7 xenografts, 12.5 mg/kg i.v., for at least 4 hours
  concentration maintained in the tumour: over 1 μM
[1]; plasma
  concentration at 60 min: 1000 ± 600 nM
  concentration at 120 min: 800 ± 500 nM
[1]; tumour (MCF7 xenograft)
  concentration at 60 min: 7000 ± 3800 nM
  concentration at 120 min: 4700 ± 1100 nM
SW620 cells [2]; SW620, 100 nM doxorubicin, 16 hr
  Fold enhancement of doxorubicin cytotoxicity (survival cytotoxic alone/survival cytotoxic + 1 μM KU-0060648): 12 fold and 12±8 fold
SW620 cells [2]; SW620, 1 μM, 16 hr exposure, single agent
  overall cell survival (clonogenic): ≥ 80%
SW620 cells [3]; Homo sapiens, SW-620, 120 h
  GI50: 950 nM
SW620 cells [3]; SW620, 1 μM, 5 days, 1 µM
  inhibition of cell growth: > 50% and 50%
MCF7 xenografts
  maximum body weight loss: 3%
T47D cells
  GI50: 410 nM
T47D cells; read-out: inhibition of cell growth
  inhibition at 1 µM: > 50%
V3 cells; V3, 1 μM KU-0060648, 16 hours
  fold enhancement of etoposide cytotoxicity: 2.5 fold
V3 cells; V3, 1 μM, 16 hours
  reduction in cell viability, compound alone: < 15%
